APJ ag: APJ receptor agonism. CHO-K1 APJ PathHunter beta-arrestin, luminescence; 0% DMSO wells, 100% apelin. activation, % at 20 µM. 330,000 compounds, 0.11% hits. AID 2520;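 active = activation more than six SD over the plate average, tested at 20 µM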;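 also: 0% = DMSO alone and 100% = apelin-13 at 10 nM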
Target sequence (P35414 whole entry, looked up): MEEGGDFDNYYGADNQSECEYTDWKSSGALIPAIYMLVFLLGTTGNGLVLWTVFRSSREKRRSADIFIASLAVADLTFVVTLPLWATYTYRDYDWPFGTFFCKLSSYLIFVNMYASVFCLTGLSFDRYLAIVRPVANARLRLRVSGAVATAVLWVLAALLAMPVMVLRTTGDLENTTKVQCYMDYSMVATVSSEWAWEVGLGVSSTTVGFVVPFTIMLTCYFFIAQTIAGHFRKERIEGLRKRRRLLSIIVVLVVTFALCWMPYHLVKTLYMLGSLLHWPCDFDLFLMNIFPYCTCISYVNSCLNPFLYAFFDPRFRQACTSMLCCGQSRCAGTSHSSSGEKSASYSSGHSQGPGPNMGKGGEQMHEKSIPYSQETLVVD
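Test system – PathHunter CHO-K1 APJ (AGTRL-1) beta-arrestin reporter cells · Input – 1000 cells/well · Compound – single test compound dose, 20 µM final, 1% DMSO · Times – compound stimulation 90 min at 25 °C, detection 60 min · Technique – beta-gal luminescence · Read-out basis – APJ–arrestin association signal · Control set – negative DMSO alone, positive Apelin-13 at 10 nM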
EBI2 block: blocks human EBI2 receptor beta-arrestin signaling | inhibition, % at 5 µM | P32249 | EBI2 beta-arrestin recruitment, luminescence, 7a,25-OHC stimulated | 360,000 compounds, 0.81% hits | AID 651636; in the data active = inhibition above about 38%;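 also: enzyme fragment complementation signal reports receptor beta-arrestin coupling in cells; 0% = agonist plus DMSO wells and 100% = wells without agonist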
CCR6 antagonist: CCR6 (human) receptor antagonism. inhibition, % at 20 µM. CHO-K1 CCR6 PathHunter beta-arrestin, luminescence, CCL20-stimulated. P51684. AID 493098. 340,000 compounds, 0.49% hits;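 active = compounds whose inhibition of the agonist-driven luminescence signal at 20 µM reaches about 50%, limit read from the data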;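 also: cells stimulated with CCL20 at 14 nM final; plate controls were DMSO with CCL20 for no effect and DMSO without agonist for full effect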
B2AR ag: human beta-2 adrenergic receptor agonism by FAP; P07550; response, % (concentration not given with the values); Am2.2-beta2AR cells, FAP receptor internalization, flow cytometry; AID 504454; 340,000 compounds, 0.43% hits;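 active = response above a set limit, near 3 SD of response in nonfluorescent compounds, cut at about 42% in these data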
APJ antag: APJ receptor antagonism; P35414; CHO-K1 APJ beta-arrestin complementation, luminescence; 330,000 compounds, 0.32% hits; inhibition, % at 20 µM; AID 2521;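 active = inhibition above about 40% at 20 µM, limit read from the data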;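 also: cells challenged with 10 nM apelin-13 agonist together with compound; plate controls were apelin-13 plus DMSO wells for no effect and DMSO wells lacking apelin-13 for full effect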
CXCR6 block: blocks human CXCR6 beta-arrestin recruitment | AID 602244 | inhibition, % at 20 µM | O00574 | 360,000 compounds, 0.36% hits | CHO-K1 PathHunter CXCR6 beta-arrestin, luminescence; in the data active = inhibition above about 34%, passing the limit was not always enough;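 also: antagonist mode with CXCL16 agonist at 10 nM final; 0% = 10 nM CXCL16 with DMSO and 100% = unstimulated wells without agonist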
APJ antag confirm: APJ receptor antagonism confirmation; shares compounds with APJ antag; APJ beta-arrestin recruitment, luminescence, antagonist mode; inhibition, % at 20 µM; 950 compounds, 66% hits; AID 2766; in the data active = inhibition above about 50%
B2AR ag CP1: activates human beta-2 adrenergic receptor; percent response (surface receptor), % at 10 µM; 1,100 compounds, 25% hits; Am2.2-beta2AR cells, FAP surface receptor, flow cytometry; hits give low values; shares compounds with B2AR ag;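 active = surface receptor percent response at or below 58%, roughly 3 SD from nonfluorescent compounds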
FAP fluor counter: flagged in Am2.2 fluorescence counterscreen for beta-2AR agonists; AID 588765; Am2.2 cells, FAP fluorogen flow cytometry; hits give low values; shares compounds with B2AR ag; calls only at 10 µM; 1,100 tested, under 10 active;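 active = percent response below a set limit in fluorescence channel 1 and below 50% in channel 8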
CXCR6 antag conf: CXCR6 antagonism confirmation, single concentration | shares compounds with CXCR6 block | CHO-K1 CXCR6 PathHunter beta-arrestin, luminescence | inhibition, % at 20 µM | 700 compounds, 65% hits;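 active = mean inhibition over four retests above 40%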;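 also: receptor stimulated with 10 nM CXCL16 agonist; beta-galactosidase fragment complementation upon beta-arrestin recruitment to receptor; plate controls were CXCL16 plus DMSO for no effect and DMSO without CXCL16 for full effect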
An asterisk follows results filed as active; i = inactive; / = no result shown; + = active, no number. Rows were chosen to be rich in hits. Some 1.8% of all compounds tested hit in one or more screens of this group.

SMILES	APJ ag	EBI2 block	CCR6 antagonist	B2AR ag	APJ antag	CXCR6 block	APJ antag confirm	CXCR6 antag conf	others
O=C(C1=C(O)C(=O)N(CCN2CCOCC2)C1c1cccs1)c1cc2ccccc2o1 (centres undefined)	-7	7	23	17	56*	11	28	/
Cc1nc(-c2cccnc2)sc1C(=O)Nc1ccc(Cl)cc1	0	33	17	-6	12	6	/	/
COc1ccc(-c2nc(N)nc(C(F)(F)F)c2-c2ccccc2OC)c(O)c1	2	8	-6	1	0	1	/	/
Cc1cccnc1Nc1nc(-c2ccccn2)cs1	-11	76*	72*	13	80*	72*	103*	89*
CC1=C/C(=C(/c2ccc(O)c(C)c2)c2ccccc2S(=O)(=O)O)C=CC1=O	-9	5	55*	7	46*	41*	59*	/
COc1ncnc2c1ncn2CCCNCCCN1CCCC1=O	/	1	/	/	/	-1	/	/
CCC(=O)OCCNc1cc(Sc2nc3ccccc3s2)c2nonc2c1[N+](=O)[O-]	-5	27	109*	-203	68*	89*	86*	101*
Cc1ccc(OCC(=O)N2CCCCCCC2)cc1	-4	7	-4	-4	1	-12	/	/
COc1ccc(Oc2nc(-c3ccncc3)nc3ccccc23)cc1	0	21	4	3	-1	6	/	/
Cc1ccsc1/C=C/c1ccc2cccc(O)c2n1	-11	41	74*	6	46*	60*	41	66*
CC(C)c1ccc(/C=C/C(=O)N2CCOCC2)cc1	-3	30	13	-5	2	-6	/	/
CC(=NN=C(C)c1ccc(O)cc1)c1ccc(O)cc1	/	9	4	33	/	1	/	/
CCS(=O)(=O)c1ncc(Cl)c(C(=O)Nc2ccc(S(=O)(=O)N(C)c3ccccc3)cc2)n1	-5	86*	94*	-294	67*	85*	102*	92*
COc1ccc(C2=CN(Cc3ccccc3)CCC2=O)cc1	-2	24	0	-5	-7	8	/	/
O=C(c1cc(-c2ccc3c(c2)OCO3)on1)N1CCN(c2ccccc2)CC1	-3	16	10	4	1	-6	/	/
Cc1c(Nc2cc(Cl)c3nonc3c2[N+](=O)[O-])c(=O)n(-c2ccccc2)n1C	-7	61*	91*	89*	83*	88*	115*	105*
Cc1ccc(C(=O)CNc2cccc(Cl)c2)cc1	-9	15	47	-2	66*	20	77*	/
O=C(OCC(=O)c1ccc(Cl)cc1Cl)c1ccccn1	-10	10	48	4	62*	26	89*	/
O=C(CCC(=O)OCC(=O)c1cccc([N+](=O)[O-])c1)NC1CCCCC1	-15	5	58*	-6	43*	24	99*	/
Cc1ccc2nsnc2c1NC(=O)CCl	-3	-6	-5	-4	6	-1	/	/
CC1=C(C(=O)N(C)C)CC(CC(=O)NCc2cccc3ccccc23)C(=O)N1Cc1ccccc1 (centres undefined)	/	-11	/	/	/	5	/	/
CCOc1cc(/C=C2\SC(=S)N(C(C(=O)O)c3ccccc3)C2=O)ccc1O (centres undefined)	-8	1	50*	-50	49*	48*	92*	/
CNC[C@H](Cc1cccc2ccccc12)NC[C@H](CCSC)NCC1CCC(C(C)(C)C)CC1 (some centres undefined)	-5	/	/	/	1	/	/	/
O=[N+]([O-])c1cnc(Sc2ccncn2)s1	14	26	80*	92*	55*	75*	67*	/	B2AR ag CP1=16*;FAP fluor counter=i
Oc1cccc2ccc(/C=C/c3cccs3)nc12	-8	40*	72*	35	53*	50*	51*	51*
SMILES	APJ ag	EBI2 block	CCR6 antagonist	B2AR ag	APJ antag	CXCR6 block	APJ antag confirm	CXCR6 antag conf	others
CCOC(=O)C1=C(C)NC2=C(C(=O)CC(c3cccs3)C2)C1c1cccs1 (centres undefined)	-11	31	54*	7	41*	42*	73*	45*
CCN(CC)CCNC(=O)c1ccc(NC(=O)c2ccccc2-c2ccc(C(F)(F)F)cc2)cc1	-1	9	14	21	-1	1	/	/
CCC(c1nc2ccccc2[nH]1)N(CCCn1ccnc1)C(=O)c1ccc(C(F)(F)F)cc1 (centres undefined)	/	-4	/	/	/	3	/	/
COc1ccc(Cl)cc1NC(=O)COc1ccc(S(=O)(=O)N2CCOCC2)cc1C	4	11	-3	0	-2	-12	/	/	B2AR ag CP1=75;FAP fluor counter=i
CCOC(=O)c1ccc(NC(=S)NNC(C)(C)C)cc1	-2	-3	9	-4	14	-18	/	/	B2AR ag CP1=95;FAP fluor counter=i
COc1ccc(C)c(-n2c(=O)n(Cc3ccccc3)c(=O)c3[nH]cnc32)c1	-19	37	81*	0	69*	69*	117*	70*
S=C1NCCc2ccccc2C1c1ccccc1Cl (centres undefined)	-11	9	52*	-4	44*	35	87*	/
CC(C)(C)c1ccc(-n2nc(C#N)c(Cl)cc2=O)cc1	-1	82*	50	52*	60*	61*	83*	70*	B2AR ag CP1=22*;FAP fluor counter=+
CC(C)Cc1nc2oc3c(Cl)ncnc3c2c2c1CCC2	-2	48*	23	110*	41*	15	86*	/	B2AR ag CP1=20*;FAP fluor counter=i
CCCSc1cc(NCCOC(=O)CCC)c([N+](=O)[O-])c2nonc12	-4	-5	84*	1	42*	62*	75*	72*
CN(C(=O)N1CCN(c2ccccn2)CC1)c1ccccc1	-6	3	13	-8	0	-4	/	/

High-throughput results deposited in PubChem by several laboratories.
